# From ChEMBL document CHEMBL1141869
# The source made the active and inactive calls. No cut-off for these calls is given here.
# Legend:
# [1] = molecular target: NAD-dependent histone deacetylase SIR2 (Saccharomyces cerevisiae S288c) (UniProt P06700); test: Inhibitory activity against recombinant yeast Sir2 at 100 uM
# Method in brief: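 Purified His-tagged recombinant yeast Sir2p (3 μg) was incubated 60 min at 30 °C with 250 μM acetylated histone substrate, 1 mM DTT, 200 μM NAD⁺ and inhibitor at 0, 20, 75, 100, 150 or 300 μM. Deacetylation was detected fluorometrically after developer treatment (ex 360/em 450 nm). Values are means of at least three separate experiments.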
# [2] = molecular target: T1, NAD-dependent protein deacetylase sirtuin-1 (Homo sapiens) (UniProt Q96EB6); test: Inhibitory activity against human SIRT1 at 100 uM
# T1 sequence (whole entry): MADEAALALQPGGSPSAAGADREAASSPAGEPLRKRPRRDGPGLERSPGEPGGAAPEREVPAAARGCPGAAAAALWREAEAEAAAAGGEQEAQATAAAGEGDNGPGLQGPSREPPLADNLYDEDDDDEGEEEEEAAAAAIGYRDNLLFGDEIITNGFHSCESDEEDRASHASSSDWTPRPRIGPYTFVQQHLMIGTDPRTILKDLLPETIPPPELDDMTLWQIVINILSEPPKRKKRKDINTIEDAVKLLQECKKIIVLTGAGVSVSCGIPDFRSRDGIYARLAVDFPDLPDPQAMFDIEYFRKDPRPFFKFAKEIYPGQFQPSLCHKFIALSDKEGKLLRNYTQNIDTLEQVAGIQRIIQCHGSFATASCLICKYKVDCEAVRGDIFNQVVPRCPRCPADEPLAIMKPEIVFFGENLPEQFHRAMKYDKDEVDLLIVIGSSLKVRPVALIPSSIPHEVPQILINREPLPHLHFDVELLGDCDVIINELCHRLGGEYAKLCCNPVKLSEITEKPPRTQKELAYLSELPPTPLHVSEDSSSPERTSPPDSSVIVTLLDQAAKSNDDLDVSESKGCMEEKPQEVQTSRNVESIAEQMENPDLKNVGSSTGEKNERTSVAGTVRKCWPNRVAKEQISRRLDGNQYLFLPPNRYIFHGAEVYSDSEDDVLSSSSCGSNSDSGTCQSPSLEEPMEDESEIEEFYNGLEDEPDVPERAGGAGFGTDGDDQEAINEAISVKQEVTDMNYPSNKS
# Method in brief: (§1)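 His-tagged recombinant human SIRT1 or SIRT2 (1 μg), purified, run in a fluorogenic deacetylase assay with 250 μM acetylated histone substrate, 1 mM DTT and 200 μM NAD⁺ for 60 min at 37 °C. Inhibitor was tested at 0, 20, 75, 100, 150 or 300 μM. Developer was added and fluorescence read at ex 360/em 450 nm. Values are the mean of at least three separate experiments.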
# [3] = molecular target: T2, NAD-dependent protein deacetylase sirtuin-2 (Homo sapiens) (UniProt Q8IXJ6); test: Inhibitory activity against human SIRT2 at 100 uM; method in brief: as §1
# T2 sequence (whole entry): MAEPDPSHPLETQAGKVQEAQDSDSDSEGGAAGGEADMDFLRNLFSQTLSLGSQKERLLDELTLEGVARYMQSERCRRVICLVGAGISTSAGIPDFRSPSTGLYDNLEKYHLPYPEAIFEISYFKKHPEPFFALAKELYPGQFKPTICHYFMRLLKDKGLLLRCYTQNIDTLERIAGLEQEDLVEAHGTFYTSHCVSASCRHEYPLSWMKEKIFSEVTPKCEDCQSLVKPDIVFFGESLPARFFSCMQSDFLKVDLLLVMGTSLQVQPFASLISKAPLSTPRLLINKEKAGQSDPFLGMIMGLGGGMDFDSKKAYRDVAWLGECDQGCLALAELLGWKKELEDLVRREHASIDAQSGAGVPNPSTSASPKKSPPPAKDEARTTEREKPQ
# Chain of NAD-dependent histone deacetylase SIR2 (Saccharomyces cerevisiae S288c) (P06700 whole entry): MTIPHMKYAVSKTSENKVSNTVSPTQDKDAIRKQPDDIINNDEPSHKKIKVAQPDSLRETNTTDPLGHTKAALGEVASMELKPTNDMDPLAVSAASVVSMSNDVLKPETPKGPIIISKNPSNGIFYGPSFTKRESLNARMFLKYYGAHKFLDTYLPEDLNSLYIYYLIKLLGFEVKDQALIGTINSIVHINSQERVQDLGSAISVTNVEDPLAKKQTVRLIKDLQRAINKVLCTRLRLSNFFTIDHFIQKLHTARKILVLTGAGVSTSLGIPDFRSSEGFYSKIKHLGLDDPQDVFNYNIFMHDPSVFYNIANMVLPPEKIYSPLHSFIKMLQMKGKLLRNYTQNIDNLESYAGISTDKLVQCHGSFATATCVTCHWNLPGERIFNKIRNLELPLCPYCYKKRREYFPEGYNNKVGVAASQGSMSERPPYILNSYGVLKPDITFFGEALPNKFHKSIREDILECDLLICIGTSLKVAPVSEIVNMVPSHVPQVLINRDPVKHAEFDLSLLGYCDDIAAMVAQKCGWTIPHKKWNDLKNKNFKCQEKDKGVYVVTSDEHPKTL
Compound,inhibition [1],inhibition [2],inhibition [3]
C[C@@H](NC(=O)c1ccccc1/N=C/c1c(O)ccc2ccccc12)c1ccccc1,55.5%,61.8%,72.2%
NC(=O)c1ccccc1/N=C/c1c(O)ccc2ccccc12,inactive,inactive,–
C[C@H](NC(=O)c1ccccc1/N=C/c1c(O)ccc2ccccc12)c1ccccc1,57%,60.2%,73.5%
CC(NC(=O)c1cccc(/N=C/c2c(O)ccc3ccccc23)c1)c1ccccc1 (stereo not given),53.9%,63%,79.2%
CC(NC(=O)c1ccc(/N=C/c2c(O)ccc3ccccc23)cc1)c1ccccc1 (stereo not given),59.8%,82.6%,80.2%
CCOC(=O)c1ccccc1/N=C/c1c(O)ccc2ccccc12,20%,9%,–
CC(NC(=O)c1ccccc1/N=C/c1cccc2ccccc12)c1ccccc1 (stereo not given),10%,33%,–
CC(NC(=O)c1ccccc1/N=C/c1c(O)ccc2ccccc12)c1ccccc1 (stereo not given),65.6%,44.5%,71%
O=C(O)c1ccccc1/N=C/c1c(O)ccc2ccccc12,5%,26%,–
N#Cc1ccccc1/N=C/c1c(O)ccc2ccccc12,15%,20%,–
